Screening data: PubChem, several laboratories
ZTA DNA inh: ZTA (EBV) inhibition in EBNA-1 counter-screen; P03206; ZTA-DNA binding, fluorescence polarization; inhibition, % at 11 µM; hit rate 0.15% among 320,000; AID 2234; in the data active = inhibition above about 33%
EBNA-1 inhibitor: blocks EBNA-1 binding to DNA. EBNA-1 DNA binding, fluorescence polarization. hit rate 0.34% among 300,000. inhibition, % at 14.8 µM. AID 1950; in the data active = inhibition above about 28%
HCV NS3 hel inh: HCV NS3 helicase inhibition. NS3 helicase DNA unwinding, Cy5 molecular beacon fluorescence. inhibition, % at 10.9 µM. hit rate 0.56% among 290,000. AID 1800;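 active = inhibition above the mean of all tested compounds plus 3 SD, set per campaign, cut at about 35% in these data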;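 note: 0% = DMSO wells and 100% = thioflavine S control wells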
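assay system = NS3 helicase fragment of HCV | buffer or medium = MOPS pH 6.5, MgCl2, DTT, Tween20, BSA | timing = 60 min unwinding reaction at 25 °C after ATP addition | signal = Cy5 beacon fluorescence read at start and 1 h | read-out basis = % inhibition of unwinding | control set = low DMSO, high thioflavine S at 110 µM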
GPR7 antagonist: blocks human GPR7 receptor signaling; P48145; GPR7-expressing cells, fluorescence antagonist assay; inhibition, % at 4.4 µM; hit rate 1.1% among 290,000; in the data active = inhibition above about 16%, passing the limit was not always enough;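 note: cells stimulated with the agonist NPW; 0% = agonist with vehicle and 100% = vehicle without agonist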
Target sequence (P48145 whole entry, looked up): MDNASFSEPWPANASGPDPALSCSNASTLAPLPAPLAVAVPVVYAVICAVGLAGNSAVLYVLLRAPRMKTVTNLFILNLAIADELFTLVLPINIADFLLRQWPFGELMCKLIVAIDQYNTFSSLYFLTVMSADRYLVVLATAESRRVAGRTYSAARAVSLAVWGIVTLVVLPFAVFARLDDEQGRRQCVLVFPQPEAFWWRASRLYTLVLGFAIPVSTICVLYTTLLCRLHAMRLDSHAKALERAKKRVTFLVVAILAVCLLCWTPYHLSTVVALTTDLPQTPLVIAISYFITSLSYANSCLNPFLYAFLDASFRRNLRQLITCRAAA
EBV gp42 inh: blocks Epstein-Barr virus glycoprotein 42 binding; inhibition, % (tested at 21.74 µM); Fluorescence polarization binding assay, mP read-out; AID 1085; hit rate 0.42% among 220,000; Q1HVG2; in the data active = inhibition above about 50%
Target sequence (Q1HVG2 whole entry, looked up): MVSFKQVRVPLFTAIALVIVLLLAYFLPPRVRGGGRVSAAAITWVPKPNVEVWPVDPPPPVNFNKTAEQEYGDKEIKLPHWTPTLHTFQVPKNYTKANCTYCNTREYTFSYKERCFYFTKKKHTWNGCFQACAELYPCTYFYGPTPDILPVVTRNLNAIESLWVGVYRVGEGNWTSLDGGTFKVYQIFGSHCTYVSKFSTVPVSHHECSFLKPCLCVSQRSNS
HCV core dimer: HCV core protein dimerization inhibition. inhibition, % at 5 µM. TR-FRET GST/Flag-core106 dimerization, 1536-well. hit rate 0.33% among 300,000. AID 1899;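 active = inhibition above the mean of all tested compounds plus 3 SD, set per screening campaign, cut at about 45% in these data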
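System: GST-tagged and Flag-tagged HCV core protein residues 1-106 / Input: core106 proteins, GST 13.5 nM and Flag 17 nM / Buffer or medium: KF-containing HEPES buffer, pH 7.45, DTT, CHAPS, BSA / Probe or stimulus: Eu-anti-GST and XL665-anti-Flag labelled anti-tag antibodies / Schedule: 4 h, 22.5 °C incubation / Technique: TR-FRET 671 and 617 nm emission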
EBNA-1 inh conf: EBNA-1 (EBV) inhibition, confirmation | shares compounds with EBNA-1 inhibitor | Recombinant EBNA-1 DBD, Cy5-DNA fluorescence polarization | inhibition, % at 14.8 µM | hit rate 35% among 830 | AID 2292;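 active = mean inhibition across replicates above a set limit taken from the earlier primary screen, cut at about 28% in these data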;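 note: plate controls were EBNA-1 protein with DMSO for no effect and wells lacking EBNA-1 for full effect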
ZTA counter trip: counter-screen for EBNA-1 inhibitors: Epstein-Barr virus ZTA inhibitors, triplicate. inhibition, % at 11.1 µM. Zta-ZRE DNA binding, Cy5 fluorescence polarization. shares compounds with EBNA-1 inhibitor. 830 tested, under 10 active;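 active = mean inhibition over triplicates above a set limit taken from the primary EBNA-1 screen, cut at about 37% in these data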;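 note: purified full length Zta protein with Cy5 labeled ZRE DNA probe; 0% = Zta with DMSO and 100% = wells lacking Zta protein; inhibitors lower polarization by freeing the labeled DNA probe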
* hit, by the source's call; / = no result shown. Rows were chosen to be rich in hits. Some 2.3% of all compounds tested hit in one or more screens of this group.

SMILES	ZTA DNA inh	EBNA-1 inhibitor	HCV NS3 hel inh	GPR7 antagonist	EBV gp42 inh	HCV core dimer	EBNA-1 inh conf	ZTA counter trip
N#CCC(=N)N1CCN(c2cccc(Cl)c2)CC1	6	45*	-9	3	-17	6	-10	-1
O=C(COC(=O)c1ccc(S(=O)(=O)N2CCCCC2)cc1)NCc1ccco1	2	-5	-8	-8	1	9	/	/
Cc1ccc(OCC(=O)NC(=S)Nc2cccc(NC(=O)c3ccccc3)c2)cc1	14	29*	2	-7	-18	12	17	-6
CC(Oc1ccc(Br)cc1)C(=O)N1CCC(C(N)=O)CC1 (centres undefined)	0	5	-1	-9	3	-3	/	/
CCOC(=O)c1cc(-c2ccccc2)sc1NC(=O)COC(=O)c1ccc(Cl)c(S(N)(=O)=O)c1	-8	1	8	0	-6	22	/	/
CNc1oc(-c2ccccc2F)nc1S(=O)(=O)c1ccc(C)cc1	4	-18	9	-4	/	-7	/	/
CCn1c(SCC(=O)Nc2ccc(C(C)=O)cc2)nc2c([nH]c3ccccc32)c1=O	-5	39*	10	1	/	0	-6	3
COc1ccc(C2C(C#N)=C(N)N(c3sc4c(c3C#N)CCCC4)C3=C2C(=O)CC(C)(C)C3)cc1 (centres undefined)	-12	-4	15	2	-20	40	/	/
COCCN(Cc1cc2cc(C)cc(C)c2nc1Cl)C(=O)Nc1ccccc1	-12	56*	5	-9	-11	5	-9	3
OCCNc1ncnc2c1cnn2Cc1ccccc1	/	/	-2	-9	/	/	/	/
N#CC1=C(N)Oc2cc(N)ccc2C1c1cccc(Br)c1 (centres undefined)	/	/	3	7	/	/	/	/
CCOc1ccc2nc(SCC(=O)NNC(=O)c3ccco3)c(C)cc2c1	7	57*	-16	-1	/	2	42*	2
COC(=O)c1cn(NC(=O)/C=C/c2cc(OC)ccc2OC)c(=O)c2ccccc12	7	42*	3	-1	-5	21	13	2
COc1cc(NC(=O)C2Cc3ccccc3CN2S(C)(=O)=O)cc(OC)c1 (centres undefined)	-5	38*	-10	-11	/	-9	7	7
COc1cccc(N2CCN(S(=O)(=O)c3ccc(-c4cnc(C5CC5)o4)cc3)CC2)c1	-5	91*	-14	-4	/	20	84*	2
Cc1cc([N+](=O)[O-])cc(C)c1OCC(=O)N/N=C/c1ccc(OC(=O)c2ccccc2Br)cc1	-5	10	-14	-2	-22	34	/	/
CCn1c(Cc2ccccc2)nnc1SCC(=O)Nc1ccc2c(c1)OCCO2	-1	29*	10	4	-30	3	-1	4
Cc1ccc(-c2csc(N(C)C(=O)c3c(C)nn(-c4ccccc4)c3Cl)n2)cc1	-5	-9	4	-14	-4	3	/	/
COc1ccc(C(=O)Nc2nnc(Cc3cccs3)s2)cc1OC	12	30*	11	-3	-12	15	52*	8
CC(=O)Nc1ccc(NC(=O)c2ccc(NS(=O)(=O)c3cccc4cccnc34)cc2)cc1	5	39*	-8	-5	/	19	18	6
CNc1nc(OC)nc(N(C#N)CN2C(=O)c3ccccc3S2(=O)=O)n1	11	4	9	-4	-7	0	/	/
Cc1csc2ncnc(N3CCN(C(=S)Nc4ccc(C(F)(F)F)cc4)CC3)c12	-5	47*	-1	-10	-3	-7	-1	-1
O=C(Nc1cccc(C(=O)N2CCN(c3ccc(F)cc3)CC2)c1)c1ccccc1	-11	-6	-10	8	10	-2	/	/
Cc1cc(NC(=O)CSc2ncnc3sccc23)no1	-1	-1	15	-7	-4	-1	/	/
Cc1ccc(S(=O)(=O)NCC2CCC(C(=O)NC3CCCCC3)CC2)cc1 (centres undefined)	1	49*	1	4	/	-3	39*	3
SMILES	ZTA DNA inh	EBNA-1 inhibitor	HCV NS3 hel inh	GPR7 antagonist	EBV gp42 inh	HCV core dimer	EBNA-1 inh conf	ZTA counter trip
Cc1ccc(-n2c(SCC(=O)Nc3nccs3)nc3c(c2=O)SCC3)cc1	23	39*	-3	-8	4	1	38*	-3
Cc1ccc(C)c(NC(=O)c2ccccc2O)c1	-13	5	7	-7	3	-3	/	/
CCc1nnc(NC(=O)CSc2nnc(Cc3cc(=O)[nH]c(=O)[nH]3)n2-c2ccc(OC)cc2)s1	-4	3	-1	11	-13	-6	/	/
CCn1c2ccccc2c2cc(NC(=O)COC(=O)c3ccccc3F)ccc21	6	37*	7	0	-12	14	25	-4
O=C(CNC(=O)c1ccco1)NCC(=O)OCc1ccc(C(=O)Oc2ccc(Cl)cc2)cc1	10	89*	-6	-4	5	2	9	5
N#Cc1cc2c(nc1SCC(=O)Nc1nccs1)CCCCC2	-2	30*	4	-10	-22	20	15	-7
COc1ccc2c(c1O)C(=O)c1ccccc1C2=O	4	14	7	-14	-13	0	/	/
Cc1ccc(-c2nnc(NCc3nc4ccccc4[nH]3)c3ccccc23)cc1S(=O)(=O)N(C)C	7	93*	-81	-9	-30	4	37*	2
Cn1nccc1C(=O)N1CCCC(C(=O)c2cccc3ccccc23)C1 (centres undefined)	-5	40*	-3	-2	-7	-6	-3	4
O=C(CN1C(=O)c2ccccc2C1=O)NCC(=O)OCC(=O)c1ccc(Cl)cc1	-3	-3	-1	13	0	-2	/	/
Cc1ccc(-n2cc(CN3CCC(CO)(Cc4cccc(C(F)(F)F)c4)CC3)cn2)cc1	17	-10	-69	10	8	-14	/	/
Cc1ccc(NC(=O)Cn2cc(S(=O)(=O)c3ccc(F)cc3)c(=O)c3cc(F)ccc32)cc1	-1	29*	8	-4	-18	9	47*	0
Cc1cccnc1NC(=O)Nc1ccccc1	13	3	3	1	-3	1	/	/
O=S(=O)(c1cc(Br)c(Cl)s1)N1CCCC1	-8	-12	-3	-27	-6	0	/	/
NNC(=O)Cn1c(-c2nonc2N)nc2ccccc21	5	-6	-2	-7	-10	-3	/	/
CCN1CCN(C(=O)c2cc(-c3ccco3)nc3ccccc23)CC1	-14	/	/	/	/	/	/	/
